# Key:
# [1] = tested on: Vero C1008; assay: Cytotoxicity against cells African green monkey Vero E6 cells incubated for 24 to 72 hrs by alamar blue assay; format: toxicity, cell-based; conditions: chlorocebus sabaeus, time 24-72 hrs
# Procedure, shortened: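 VeroE6 cells in DMEM with 10% FCS were seeded at 5 × 10^4 per well. After adherence, cells were given varying compound concentrations for 24 or 72 h at 37 °C, 5% CO2. Alamar Blue HS was added for a further 2–4 h. Viability was read as fluorescence at ex/em 560/590 nm.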
# [2] = tested on: SARS-CoV-2; assay: Antiviral activity against SARS-CoV-2 infected in African green monkey Vero E6 cells assessed as inhibition of viral infection pre incubated for 30 minutes followed by viral infection and measured after 72 hrs by Nucblue dye based fluorometric analysis; format: functional, organism-based; conditions: Severe acute respiratory syndrome coronavirus 2, Vero C1008
# [3] = target: Cathepsin S (Homo sapiens, UniProt P25774); assay: Inhibition of human recombinant Cathepsin S assessed remaining activity using Z-FR-AMC as substrate incubated for 30 mins by fluorometric assay
# Cathepsin S, sequence (P25774 whole entry): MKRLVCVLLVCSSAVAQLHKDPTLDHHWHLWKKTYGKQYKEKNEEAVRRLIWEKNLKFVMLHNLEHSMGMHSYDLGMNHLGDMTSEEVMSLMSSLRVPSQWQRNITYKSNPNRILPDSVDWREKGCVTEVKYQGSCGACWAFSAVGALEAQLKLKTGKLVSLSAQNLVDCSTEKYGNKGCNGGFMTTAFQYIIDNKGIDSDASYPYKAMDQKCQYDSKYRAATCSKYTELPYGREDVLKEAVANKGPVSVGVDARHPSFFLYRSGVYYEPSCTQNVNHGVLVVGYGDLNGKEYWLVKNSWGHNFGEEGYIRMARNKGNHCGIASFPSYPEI
# Procedure, shortened: (§1)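 Recombinant human cathepsins: L, B, V and K at 1.11 nM, S at 4.44 nM. Each was preincubated 30 min at 25 °C with 3333 to 0.006 nM compound. Z-FR-AMC was added at 40 μM final. AMC release rate over 0–30 min was compared with DMSO (ex/em 360/460). IC50 from four technical replicates.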
# [4] = target: T1, Procathepsin L (Homo sapiens, UniProt P07711); assay: Inhibition of human recombinant Cathepsin L assessed as Kinact using Z-FR-AMC as substrate inubated for 30 mins by fluorometric assay
# Procedure, shortened: (§2)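 Human CatL, human CatB or mouse CatL at 1 nM, at 25 °C in pH 5.5 Na acetate/DTT/EDTA/NaCl buffer. Reactions held 40 μM Z-FR-AMC and 555.56 to 0.01 nM compound, in quadruplicate. Product formation was measured at 6 min intervals for 1 h and normalized to DMSO wells. kobs came from inactivation curves. kinact and KIapp were obtained by nonlinear regression of kobs = kinact[I]/(KIapp + [I]); their ratio was then calculated.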
# Target sequence in this assay (P07711 114-333 limits assumed): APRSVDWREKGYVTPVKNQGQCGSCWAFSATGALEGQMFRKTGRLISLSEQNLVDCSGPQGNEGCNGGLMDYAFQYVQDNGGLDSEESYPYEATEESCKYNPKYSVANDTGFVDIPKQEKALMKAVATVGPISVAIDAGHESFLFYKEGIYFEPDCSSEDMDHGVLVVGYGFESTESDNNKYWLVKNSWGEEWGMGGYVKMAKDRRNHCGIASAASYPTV
# [5] = target: T2, Cathepsin B (Homo sapiens, UniProt P07858); assay: Inhibition of human recombinant Cathepsin B assessed as Apparent inhibition constant using Z-FR-AMC as substrate inubated for 30 mins by fluorometric assay; conditions: read-out: Ki(app); procedure, shortened: as §2
# [6] = target: T1, Procathepsin L; assay: Inhibition of human recombinant Cathepsin L assessed as ratio of Kinact/Kiapp using Z-FR-AMC as substrate inubated for 30 mins by fluorometric assay
# Target sequence in this assay (P07711 114-333 limits assumed): as above
# [7] = target: T3, Procathepsin L (Mus musculus) (UniProt P06797); assay: Inhibition of mouse Cathepsin L assessed as ratio of Kinact/Kiapp using Z-FR-AMC as substrate inubated for 30 mins by fluorometric assay; procedure, shortened: as §2
# T3 sequence (whole entry): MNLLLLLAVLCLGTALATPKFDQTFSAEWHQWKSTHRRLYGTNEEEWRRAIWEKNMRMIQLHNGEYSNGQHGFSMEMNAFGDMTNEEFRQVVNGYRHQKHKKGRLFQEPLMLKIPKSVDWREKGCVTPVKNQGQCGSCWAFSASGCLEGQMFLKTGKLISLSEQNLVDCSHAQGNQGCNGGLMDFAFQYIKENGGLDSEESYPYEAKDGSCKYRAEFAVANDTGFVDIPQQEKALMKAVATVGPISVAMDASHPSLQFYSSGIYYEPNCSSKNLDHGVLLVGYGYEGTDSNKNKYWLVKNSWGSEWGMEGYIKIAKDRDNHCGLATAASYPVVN
# [8] = target: T2, Cathepsin B; assay: Inhibition of human recombinant Cathepsin B assessed as Kinact using Z-FR-AMC as substrate inubated for 30 mins by fluorometric assay
# [9] = target: T4, Cathepsin K (Homo sapiens, UniProt P43235); assay: Inhibition of human recombinant Cathepsin K assessed remaining activity using Z-FR-AMC as substrate incubated for 30 mins by fluorometric assay; procedure, shortened: as §1
# T4 sequence (P43235 whole entry): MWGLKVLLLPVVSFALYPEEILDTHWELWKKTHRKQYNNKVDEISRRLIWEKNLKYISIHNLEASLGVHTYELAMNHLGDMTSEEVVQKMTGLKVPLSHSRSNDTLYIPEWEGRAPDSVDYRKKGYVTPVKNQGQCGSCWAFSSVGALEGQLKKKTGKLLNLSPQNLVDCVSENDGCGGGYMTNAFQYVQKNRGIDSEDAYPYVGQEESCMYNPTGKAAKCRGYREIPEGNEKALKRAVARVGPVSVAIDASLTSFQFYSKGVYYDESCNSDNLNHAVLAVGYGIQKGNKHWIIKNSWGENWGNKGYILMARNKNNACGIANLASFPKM
# [10] = target: T2, Cathepsin B; assay: Inhibition of human recombinant Cathepsin B assessed as ratio of Kinact/Kiapp using Z-FR-AMC as substrate inubated for 30 mins by fluorometric assay; procedure, shortened: as §2
# [11] = target: T3, Procathepsin L (Mus musculus); assay: Inhibition of mouse Cathepsin L assessed as Kinact using Z-FR-AMC as substrate inubated for 30 mins by fluorometric assay; procedure, shortened: as §2
# [12] = target: T2, Cathepsin B; assay: Inhibition of human recombinant Cathepsin B assessed remaining activity using Z-FR-AMC as substrate incubated for 30 mins by fluorometric assay; procedure, shortened: as §1
# [13] = target: T5, Cathepsin L2 (Homo sapiens, UniProt O60911); assay: Inhibition of human recombinant Cathepsin V assessed remaining activity using Z-FR-AMC as substrate incubated for 30 mins by fluorometric assay; procedure, shortened: as §1
# T5 sequence (O60911 whole entry): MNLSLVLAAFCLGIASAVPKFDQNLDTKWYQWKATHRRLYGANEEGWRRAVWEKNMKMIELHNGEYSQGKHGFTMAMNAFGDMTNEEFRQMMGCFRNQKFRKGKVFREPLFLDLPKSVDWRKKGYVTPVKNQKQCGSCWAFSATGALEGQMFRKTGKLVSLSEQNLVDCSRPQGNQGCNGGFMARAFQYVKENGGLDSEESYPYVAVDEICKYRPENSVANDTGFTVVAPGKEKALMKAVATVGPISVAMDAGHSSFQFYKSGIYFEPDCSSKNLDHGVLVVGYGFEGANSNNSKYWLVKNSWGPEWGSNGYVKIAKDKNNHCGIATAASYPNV
# [14] = target: T6, Procathepsin L (Mus musculus, UniProt P06797); assay: Inhibition of mouse Cathepsin L assessed as Apparent inhibition constant using Z-FR-AMC as substrate inubated for 30 mins by fluorometric assay; conditions: read-out: Ki(app); procedure, shortened: as §2
# T6 sequence (P06797 whole entry): T3 sequence (whole entry)
# [15] = target: T1, Procathepsin L; assay: Inhibition of human recombinant Cathepsin L assessed enzyme activity using Z-FR-AMC as substrate at 416 nM incubated for 30 mins by fluorometric assay
# Procedure, shortened: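 Recombinant human CatL at 50 pM was incubated with 416 nM compound for […] at 25 °C in 50 mM Na acetate pH 5.5, 5 mM DTT, 0.01% BSA, 1 mM EDTA. An equal volume of 5 μM Z-FR-AMC was then added. Fluorescence was read at 360/460 nm in triplicate wells and normalized to DMSO vehicle wells.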
# Target sequence in this assay (P07711 114-333 limits assumed): as the sequence (P07711 114-333 limits assumed) above
# [16] = target: T1, Procathepsin L; assay: Inhibition of human recombinant Cathepsin L assessed as Apparent inhibition constant using Z-FR-AMC as substrate […] by fluorometric assay; conditions: read-out: Ki(app)
# Target sequence in this assay (P07711 whole entry): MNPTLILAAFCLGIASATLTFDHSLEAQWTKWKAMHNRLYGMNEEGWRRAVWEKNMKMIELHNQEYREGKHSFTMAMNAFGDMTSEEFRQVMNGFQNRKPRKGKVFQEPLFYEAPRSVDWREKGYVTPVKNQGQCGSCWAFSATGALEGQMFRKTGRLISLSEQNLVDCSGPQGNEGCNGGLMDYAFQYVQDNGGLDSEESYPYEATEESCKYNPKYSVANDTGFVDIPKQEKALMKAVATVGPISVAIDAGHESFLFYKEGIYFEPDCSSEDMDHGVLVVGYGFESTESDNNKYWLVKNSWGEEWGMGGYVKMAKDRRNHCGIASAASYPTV
SMILES,CC50 [1] [nM],EC50 [2] [nM],IC50 [3] [nM],Kinact [4],Ki [5] [nM],Ratio [6],Ratio [7],Kinact [8],IC50 [9] [nM],Ratio [10],Kinact [11],IC50 [12] [nM],IC50 [13] [nM],Ki [14] [nM],inhibition [15] [%],Ki [16] [nM]
COC1=CC(=O)N(C(=O)/C=C/[C@H](C)NC(=O)[C@H](CC(C)C)NC(=O)[C@H](CC(C)C)NC(=O)C2CCN(C)CC2)[C@H]1Cc1c[nH]c2ccccc12,> 100000,> 5000,0.0149,8.34 10^-3/s,854,2.9 10^5/s/M,8.06 10^5/s/M,1.7 10^-2/s,17.9,1.99 10^4/s/M,3.19 10^-3/s,0.416,63.2,3.95,,
COC1=CC(=O)N(C(=O)/C=C/[C@H](C)NC(=O)[C@H](CC(C)C)NC(=O)[C@H](Cc2ccccc2)NC(=O)[C@H](CC(C)C)N(C)C)[C@H]1Cc1c[nH]c2ccccc12,,,,,,,,,,,,,,,90,
COC1=CC(=O)N(C(=O)/C=C/[C@H](CCc2ccccc2)NC(=O)[C@H](CC(C)C)NC(=O)[C@H](CC(C)C)NC(=O)[C@H](C(C)C)N(C)C)[C@H]1Cc1c[nH]c2ccccc12,> 100000,920,0.224,9.85 10^-3/s,238,8.35 10^5/s/M,2.31 10^6/s/M,1.89 10^-3/s,1.5,7.94 10^3/s/M,9.6 10^-3/s,0.149,419,4.15,,11.8

# Reference: ChEMBL document CHEMBL5154645, “Potent Anti-SARS-CoV-2 Activity by the Natural Product Gallinamide A and Analogues via Inhibition of Cathepsin L” (J Med Chem, 2022)
